From ChEMBL document CHEMBL4828761, “Development and crystallography-aided SAR studies of multifunctional BuChE inhibitors and 5-HT6R antagonists with β-amyloid anti-aggregation properties” (Eur J Med Chem, 2021)

Legend:
[1] = target: 5-hydroxytryptamine receptor 6 (Homo sapiens, UniProt P50406); test: Displacement of [3H]LSD from human 5HT6 receptor expressed in CHO-K1 membrane incubated for 60 mins by solid scintillation counting analysis; type: cell membranes
Cholinesterase [2] = target: Cholinesterase (Equus caballus, UniProt P81908); test: Inhibition of equine serum BuChE using BTC as substrate preincubated with enzyme for 5 mins followed by substrate addition for 5 mins by Ellman's method; type: cell-free
[3] = target: Amyloid-beta precursor protein (Homo sapiens) (UniProt P05067); test: Inhibition of amyloid beta (1 to 42) (unknown origin) self aggregation at 10 uM incubated for 24 to 48 hrs by Thioflavin-T based fluorometric assay; conditions: time lower […], time upper 48.0 hrs
Cholinesterase [4] = target: T1, Cholinesterase (Homo sapiens, UniProt P06276); test: Inhibition of BuChE in human plasma using BTC as substrate at 10 uM preincubated with enzyme for 5 mins followed by substrate addition for 5 mins by Ellman's method relative to control; type: cell-free; conditions: time 10.0 min
In short: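 Human plasma BuChE at 0.384 U/mL final, with DTNB in 0.1 M phosphate buffer pH 8.0. Compound at 10 µM screened, preincubated 5 min at 36 °C.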

Acetylcholinesterase = Acetylcholinesterase (Electrophorus electricus, UniProt O42275); test: Inhibition of electric eel AchE using ATC as substrate preincubated with enzyme for 5 mins followed by substrate addition for 5 mins by Ellman's method
In short: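 Electric eel AChE at 0.384 U/mL final, with DTNB in 0.1 M phosphate pH 8.0. […] ATC solution (0.00375 M) added; A412 after 5 min. Run in triplicate; IC50 by nonlinear regression of residual activity versus concentration.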

Cholinesterase [5] = target: T1, Cholinesterase; test: Inhibition of BuChE in human plasma using BTC as substrate preincubated with enzyme for 5 mins followed by substrate addition for 5 mins by Ellman's method; type: cell-free
In short: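 Human plasma BuChE at 0.384 U/mL final, with DTNB in 0.1 M phosphate pH 8.0. […] BTC solution (0.00375 M) added; A412 after 5 min. Run in triplicate; IC50 from nonlinear regression of residual activity versus concentration.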

[6] = Metabolic stability in mouse liver microsomes assessed as parent compound remaining at 50 microM preincubated for 5 mins followed by incubation with NADPH regenerating system for 120 mins by UPLC-MS analysis; type: ADME, Microsome; conditions: time 125 min, read-out: Stability
In short: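 Mouse liver microsomes 1 mg/mL in 0.1 M Tris-HCl pH 7.4 with 50 μM compound, preincubated 5 min at 37 °C, then started with NADPH regeneration system; stopped after 120 min at 37 °C with cold methanol, centrifuged, supernatant analysed by UPLC-MS for remaining parent and metabolites. Verapamil served as reference.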

[7] = Cytotoxicity against human HepG2 cells assessed as non-toxic concentration incubated for 72 hrs by MTS assay; type: cell-based; conditions: read-out: MNCC
In short: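 HepG2 cells grown in MEM with 2 mM glutamine, 1% NEAA, 10% FBS at 37 °C, 5% CO2. Compounds tested in quadruplicate at 0.1, 1, 10 and 100 μM for 72 h; viability read by MTS (CellTiter 96 AQueous) assay. Doxorubicin 1 μM and CCCP 10 μM served as positive controls.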

T1 sequence (P06276 whole entry): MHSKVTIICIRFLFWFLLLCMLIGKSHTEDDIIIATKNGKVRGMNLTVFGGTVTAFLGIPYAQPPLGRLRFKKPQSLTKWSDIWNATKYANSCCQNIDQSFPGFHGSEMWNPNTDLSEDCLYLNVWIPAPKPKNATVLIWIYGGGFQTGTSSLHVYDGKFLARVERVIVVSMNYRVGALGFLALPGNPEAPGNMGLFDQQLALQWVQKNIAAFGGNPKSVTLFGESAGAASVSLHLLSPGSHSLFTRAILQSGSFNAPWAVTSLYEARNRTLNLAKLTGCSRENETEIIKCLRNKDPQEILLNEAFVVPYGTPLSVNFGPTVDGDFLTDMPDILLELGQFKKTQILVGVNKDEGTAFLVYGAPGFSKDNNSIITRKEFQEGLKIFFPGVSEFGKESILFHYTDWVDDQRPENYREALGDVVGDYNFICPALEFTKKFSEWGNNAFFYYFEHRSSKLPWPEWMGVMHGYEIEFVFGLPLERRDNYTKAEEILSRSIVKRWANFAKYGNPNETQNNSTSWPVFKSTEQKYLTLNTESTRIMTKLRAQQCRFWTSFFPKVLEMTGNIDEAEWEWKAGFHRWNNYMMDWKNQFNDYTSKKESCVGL
Sequence of 5-hydroxytryptamine receptor 6 (P50406 whole entry): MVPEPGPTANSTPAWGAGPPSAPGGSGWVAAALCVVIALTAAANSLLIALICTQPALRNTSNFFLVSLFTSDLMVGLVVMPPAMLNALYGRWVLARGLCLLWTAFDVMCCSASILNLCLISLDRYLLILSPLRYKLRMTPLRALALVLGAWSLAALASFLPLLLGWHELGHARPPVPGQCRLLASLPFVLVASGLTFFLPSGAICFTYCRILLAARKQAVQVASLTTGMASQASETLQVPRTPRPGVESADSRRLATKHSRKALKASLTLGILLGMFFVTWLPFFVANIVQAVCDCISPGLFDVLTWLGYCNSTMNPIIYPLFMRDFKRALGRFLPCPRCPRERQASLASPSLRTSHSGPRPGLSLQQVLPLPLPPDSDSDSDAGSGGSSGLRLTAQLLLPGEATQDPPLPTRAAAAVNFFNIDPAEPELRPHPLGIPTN
Sequence of Amyloid-beta precursor protein (Homo sapiens) (P05067 whole entry): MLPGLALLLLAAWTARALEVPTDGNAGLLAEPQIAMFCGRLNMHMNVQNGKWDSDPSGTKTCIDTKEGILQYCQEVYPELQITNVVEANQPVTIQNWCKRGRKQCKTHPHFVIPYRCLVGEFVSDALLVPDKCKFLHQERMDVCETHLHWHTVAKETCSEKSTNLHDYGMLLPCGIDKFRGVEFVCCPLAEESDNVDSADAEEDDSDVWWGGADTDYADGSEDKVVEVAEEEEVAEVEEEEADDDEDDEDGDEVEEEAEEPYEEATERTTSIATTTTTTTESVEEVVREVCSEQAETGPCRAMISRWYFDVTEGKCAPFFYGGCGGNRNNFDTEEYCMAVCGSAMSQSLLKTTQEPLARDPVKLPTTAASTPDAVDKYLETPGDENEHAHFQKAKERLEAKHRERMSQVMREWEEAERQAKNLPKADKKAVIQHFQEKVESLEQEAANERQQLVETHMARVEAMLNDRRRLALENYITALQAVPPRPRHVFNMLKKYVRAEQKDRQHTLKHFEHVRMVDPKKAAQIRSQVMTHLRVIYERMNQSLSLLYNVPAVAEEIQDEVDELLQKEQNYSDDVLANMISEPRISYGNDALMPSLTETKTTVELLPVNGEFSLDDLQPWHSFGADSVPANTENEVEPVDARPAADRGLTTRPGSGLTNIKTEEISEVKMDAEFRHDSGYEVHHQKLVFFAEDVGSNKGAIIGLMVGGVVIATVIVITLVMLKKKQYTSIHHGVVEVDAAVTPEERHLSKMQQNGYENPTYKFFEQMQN
Sequence of Acetylcholinesterase (O42275 whole entry): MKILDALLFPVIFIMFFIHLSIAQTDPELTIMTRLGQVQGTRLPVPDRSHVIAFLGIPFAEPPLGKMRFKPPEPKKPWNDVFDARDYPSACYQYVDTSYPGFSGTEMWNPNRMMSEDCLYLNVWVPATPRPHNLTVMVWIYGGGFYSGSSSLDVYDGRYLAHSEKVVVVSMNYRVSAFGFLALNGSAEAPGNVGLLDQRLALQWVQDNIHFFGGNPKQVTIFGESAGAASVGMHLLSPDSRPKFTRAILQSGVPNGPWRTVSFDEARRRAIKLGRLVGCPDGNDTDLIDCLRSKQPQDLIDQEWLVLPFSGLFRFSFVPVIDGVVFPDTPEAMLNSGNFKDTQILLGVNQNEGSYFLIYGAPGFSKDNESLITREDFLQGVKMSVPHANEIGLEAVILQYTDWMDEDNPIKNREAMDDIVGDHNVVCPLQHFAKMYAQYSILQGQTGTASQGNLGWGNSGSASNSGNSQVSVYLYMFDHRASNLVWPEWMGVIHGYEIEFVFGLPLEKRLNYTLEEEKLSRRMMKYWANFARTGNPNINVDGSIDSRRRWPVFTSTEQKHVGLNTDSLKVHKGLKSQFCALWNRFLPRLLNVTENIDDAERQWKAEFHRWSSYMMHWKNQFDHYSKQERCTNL
Sequence of Cholinesterase (Equus caballus, UniProt P81908) (P81908 whole entry): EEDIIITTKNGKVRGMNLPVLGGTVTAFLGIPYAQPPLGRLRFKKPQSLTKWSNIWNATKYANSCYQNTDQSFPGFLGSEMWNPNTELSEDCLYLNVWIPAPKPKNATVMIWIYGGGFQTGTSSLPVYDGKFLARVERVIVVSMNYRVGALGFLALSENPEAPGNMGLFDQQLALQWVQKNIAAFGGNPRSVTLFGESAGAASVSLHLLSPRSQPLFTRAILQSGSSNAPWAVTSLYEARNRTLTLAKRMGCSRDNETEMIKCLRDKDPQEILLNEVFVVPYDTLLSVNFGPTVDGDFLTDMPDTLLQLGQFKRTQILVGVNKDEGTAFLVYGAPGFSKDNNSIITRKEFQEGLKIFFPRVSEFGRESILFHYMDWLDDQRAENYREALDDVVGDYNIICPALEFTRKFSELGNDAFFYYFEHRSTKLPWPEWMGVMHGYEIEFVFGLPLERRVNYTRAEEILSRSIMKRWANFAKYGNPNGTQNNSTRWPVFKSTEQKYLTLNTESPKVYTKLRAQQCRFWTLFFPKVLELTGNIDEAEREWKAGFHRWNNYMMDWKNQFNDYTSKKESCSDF

Row | Structure (SMILES) | Ki [1] [nM] | IC50 (Cholinesterase [2]) [nM] | inhibition [3] [%] | inhibition (Cholinesterase [4]) [%] | IC50 (Acetylcholinesterase) [nM] | IC50 (Cholinesterase [5]) [nM] | remaining at 2 h, 50 µM [6] [%] | MNTC at 72 h [7] [µM]
1 | Cc1cccc(CNCCOc2cccc3c2[nH]c(=O)n3Cc2ccccc2)c1 | 207 | 1500 | 64.3 | < 50 | 1800 |  |  | 
2 | c1ccc(CNCCOc2cccc3c2CCN3Cc2ccccc2)cc1 | 389 | 997 | 72.5 | < 50 |  |  |  | 
3 | O=S(=O)(c1ccccc1)n1ccc2c(OCCNCC3CC3)cccc21 | 2.7 | 2220 | < 20 | < 50 |  |  |  | 
4 | CC(C)(C)OC(=O)N1CCCC(CNCCOc2cccc3c2[nH]c(=O)n3Cc2ccccc2)C1 (centres undefined) | 155 | 467 | 43.9 | < 50 |  |  |  | 
5 | CC(=O)Oc1cccc(CNCCOc2cccc3c2ccn3S(=O)(=O)c2ccccc2)c1 |  | 474 |  |  |  | 5620 |  | 
6 | CC(=O)Oc1ccc(CNCCOc2cccc3c2ccn3S(=O)(=O)c2cccc3ccccc23)cc1 | 24 | 261 | < 20 | < 50 |  |  |  | 
7 | O=S(=O)(c1ccccc1)n1ccc2c(OCCNCc3ccc(Cl)cc3)cccc21 | 16 | 1320 | < 20 | < 50 |  |  |  | 
8 | CC(C)(C)OC(=O)N1CCCC(CNCCOc2cccc3c2ccn3S(=O)(=O)c2cccc3ccccc23)C1 (centres undefined) |  | 5.8 |  |  |  |  |  | 
9 | O=S(=O)(c1ccccc1)n1ccc2c(OCCNCC3CCCC3)cccc21 |  | 269 |  |  |  | 1360 |  | 
10 | COc1ccc(NS(=O)(=O)c2ccc(I)cc2)cc1N1CCN(C)CC1 |  |  |  | < 50 |  |  |  | 
11 | CC(C)(C)OC(=O)N1CCCC(CNCCOc2cccc3c2ccn3S(=O)(=O)c2ccccc2)C1 (centres undefined) |  | 125 |  |  |  | 206 | 0 | ≤ 1
12 | Cc1cccc(CNCCOc2cccc3c2ccn3Cc2ccccc2)c1 | 293 | 958 |  | < 50 |  |  |  | 
13 | CCOc1ccc(CNCCOc2cccc3c2ccn3S(=O)(=O)c2ccccc2)cc1 | 13 | 3300 | < 20 | < 50 |  |  |  | 
14 | O=S(=O)(c1ccccc1)n1ccc2c(OCCNCc3cccc(Cl)c3)cccc21 | 5 | 580 | < 20 | > 50 |  | 11800 |  | 
15 | O=S(=O)(c1ccccc1)n1ccc2c(OCCNCc3ccccc3Cl)cccc21 |  | 881 |  |  |  | 10500 |  | 
16 | CC(=O)Oc1ccc(CNCCOc2cccc3c2CCN3S(=O)(=O)c2ccccc2)cc1 | 70 | 660 | < 20 | < 50 |  |  |  | 
17 | Cc1cccc(CNCCOc2cccc3c2CCN3S(=O)(=O)c2ccccc2)c1 | 12 | 2300 | < 20 | < 50 |  |  |  | 
18 | O=S(=O)(c1ccccc1)n1ccc2c(OCCNCc3ccccc3)cccc21 |  | 473 |  |  |  | 1610 | 57 | ≤ 10
19 | O=S(=O)(c1ccccc1)n1ccc2c(OCCNCc3ccncc3)cccc21 | 3 |  | < 20 | < 50 |  |  |  | 
20 | Cc1cccc(CNCCOc2cccc3c2ccn3S(=O)(=O)c2cccc3ccccc23)c1 | 12 | 148 | 23.6 | < 50 |  |  |  | 
21 | CN(C)c1cccc(CNCCOc2cccc3c2ccn3S(=O)(=O)c2ccccc2)c1 | 6 | 894 | < 20 | < 50 |  |  |  | 
22 | COc1ccc(CNCCOc2cccc3c2ccn3S(=O)(=O)c2ccccc2)cc1 | 1.4 | 1330 | 54.2 | < 50 |  |  |  | 
23 | CC(=O)Nc1ccc(CNCCOc2cccc3c2ccn3S(=O)(=O)c2ccccc2)cc1 | 0.3 | 3800 | < 20 | < 50 |  |  |  | 
24 | O=S(=O)(c1cccc2ccccc12)n1ccc2c(OCCNCc3ccccc3)cccc21 |  | 401 |  |  |  |  |  | 
25 | CC(C)(C)OC(=O)N1CCCC(CNCCOc2cccc3c2CCN3S(=O)(=O)c2ccccc2)C1 (centres undefined) |  | 201 |  |  |  | 1360 |  | 
26 | O=c1[nH]c2c(OCCNCc3ccccc3)cccc2n1Cc1ccccc1 | 144 | 1840 | 32.9 | < 50 | 1080 |  |  | 

Row | Structure (SMILES) | Ki [1] [nM] | IC50 (Cholinesterase [2]) [nM] | inhibition [3] [%] | inhibition (Cholinesterase [4]) [%] | IC50 (Acetylcholinesterase) [nM] | IC50 (Cholinesterase [5]) [nM] | remaining at 2 h, 50 µM [6] [%] | MNTC at 72 h [7] [µM]
27 | O=S(=O)(c1ccccc1)N1CCc2c(OCCNCc3ccccc3)cccc21 |  | 1320 |  |  |  |  |  | 
28 | c1ccc(CNCCOc2cccc3c2ccn3Cc2ccccc2)cc1 | 232 | 626 | 71.3 | < 50 |  |  |  | 
29 | COc1cccc(CNCCOc2cccc3c2ccn3S(=O)(=O)c2ccccc2)c1 | 3.6 | 1660 | 27.6 | < 50 |  |  |  | 
30 | Cc1cccc(CNCCOc2cccc3c2CC(=O)N3Cc2ccccc2)c1 | 53 | 1850 | 58.5 | < 50 | 1280 |  |  | 
31 | CNCCOc1cccc2c1ccn2S(=O)(=O)c1ccccc1 | 1.6 |  | < 20 | < 50 |  |  |  | 
32 | O=S(=O)(c1ccccc1)n1ccc2c(OCCNCC3CCCNC3)cccc21 (centres undefined) | 75 | 2260 | 27.3 | < 50 |  |  |  | 
33 | O=S(=O)(c1ccccc1)n1ccc2c(OCCNCc3ccc(F)cc3)cccc21 | 6 | 985 | 40.5 | < 50 |  |  |  | 
34 | CC(C)(C)OC(=O)N1CCC(CNCCOc2cccc3c2ccn3S(=O)(=O)c2ccccc2)CC1 | 7 | 4820 | 69.7 | < 50 |  |  |  | 
35 | COc1ccc(CNCCOc2cccc3c2ccn3S(=O)(=O)c2ccccc2)cc1OC | 0.5 | 3320 | 36.8 | < 50 |  |  |  | 
36 | O=S(=O)(c1ccccc1)n1ccc2c(OCCNCc3cc(Cl)cc(Cl)c3)cccc21 |  | 414 |  |  |  |  |  | 
37 | O=S(=O)(c1ccccc1)n1ccc2c(OCCNCc3ccccn3)cccc21 | 0.4 | 1290 | < 20 | < 50 |  |  |  | 
38 | O=[N+]([O-])c1ccc(CNCCOc2cccc3c2ccn3S(=O)(=O)c2ccccc2)cc1 | 22 | 18300 | 35.1 | < 50 |  |  |  | 
39 | CC(=O)Oc1ccc(CNCCOc2cccc3c2ccn3S(=O)(=O)c2ccccc2)cc1 |  | 228 |  |  |  | 1920 |  | 
40 | COC(=O)c1ccc(CNCCOc2cccc3c2ccn3S(=O)(=O)c2ccccc2)cc1 | 13 | 14300 | < 20 | < 50 |  |  |  | 
41 | Cc1cccc(CNCCOc2cccc3c2CCN3Cc2ccccc2)c1 | 1470 | 1260 | 72.6 | < 50 |  |  |  | 
42 | Cc1cccc(CNCCOc2cccc3c2ccn3S(=O)(=O)c2ccccc2)c1 |  | 401 |  |  |  | 2820 |  | 
43 | CC(C)(C)OC(=O)N1CCCC(CNCCOc2cccc3c2CC(=O)N3Cc2ccccc2)C1 (centres undefined) | 146 | 1080 | 65.2 | < 50 |  |  |  | 
44 | CCOc1cccc(CNCCOc2cccc3c2ccn3S(=O)(=O)c2ccccc2)c1 | 3 | 2410 | < 20 | < 50 |  |  |  | 
45 | O=C1Cc2c(OCCNCc3ccccc3)cccc2N1Cc1ccccc1 | 55 | 4430 | 42.4 | < 50 | 1710 |  |  | 
46 | CN(C)c1ccc(CNCCOc2cccc3c2ccn3S(=O)(=O)c2ccccc2)cc1 | 3.5 | 3080 | < 20 | < 50 |  |  |  | 
47 | Cc1ccc(CNCCOc2cccc3c2ccn3S(=O)(=O)c2ccccc2)o1 | 3 | 3000 | < 20 | < 50 |  |  |  | 
48 | O=S(=O)(c1ccccc1)n1ccc2c(N3CCN(Cc4ccccc4)CC3)cccc21 | 60 |  | < 20 | < 50 |  |  |  | 
49 | O=S(=O)(c1ccccc1)n1ccc2c(OCCNCc3ccc4c(c3)OCCO4)cccc21 | 0.5 | 2170 | < 20 | < 50 |  |  |  | 
50 | O=S(=O)(c1ccccc1)n1ccc2c(OCCNCc3cccc(C(F)(F)F)c3)cccc21 | 4 | 2200 | < 20 | < 50 |  |  |  | 
51 | CN(CCOc1cccc2c1ccn2S(=O)(=O)c1ccccc1)Cc1ccccc1 | 27 | 1420 | < 20 | < 50 |  |  |  | 
52 | CSc1ccc2c(c1)C(N1CCN(C)CC1)Cc1ccccc1S2 (centres undefined) |  |  |  | < 50 |  |  |  | 
